Assay results: ChEMBL document CHEMBL2396592, “Discovery of Dap-3 polymyxin analogues for the treatment of multidrug-resistant Gram-negative nosocomial infections” (J Med Chem, 2013)
≈ marks a conversion by molar mass, not a printed value. *1 amine or outer side, *2 acyl side, *3 side chain or, on linkers, in order; H or OH if unused. Where a SMILES comes first, the peptide text is derived from it. Bridges are numbered along the chain shown (N, C = ends). [ ]: non-standard residue; d: D form. The star is where a group is joined. Benzoyl(3-Ph) = O=C(c1cccc(-c2ccccc2)c1)*; X11 = COc1cc(C(=O)*)cc(-c2ccccc2)c1; 2Naphthoyl = O=C(c1ccc2ccccc2c1)*; X8 = N#Cc1cc(C(=O)*)ccc1-c1ccccc1; X14 = O=C(c1ccc(Oc2ccccc2)nc1)*; X18 = c1ccc(-c2cccc(N*)c2)cc1; Dab = NCC[C@H](N)C(=O)O; Dap = NC[C@H](N)C(=O)O; CO = O=C([*:1])[*:2]

Legend:
Pseudomonas aeruginosa [1] = assay: Antibacterial activity against polymyxin-resistant Pseudomonas aeruginosa clinical isolate 1646 assessed as growth inhibition by broth microdilution method; assay type: functional
How it was run: (§1)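 Test strain PA-1646 is a P. aeruginosa isolate with a mutated PmrAB two-component system. The system is constitutively active, so the modified lipid A moiety is constantly expressed on the cell surface, giving a polymyxin-resistant phenotype.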

Acinetobacter baumannii [2] = assay: Antibacterial activity against polymyxin-sensitive Acinetobacter baumannii clinical isolate 3167 assessed as growth inhibition by broth microdilution method; assay type: functional
Acinetobacter baumannii [3] = assay: Antibacterial activity against polymyxin-resistant Acinetobacter baumannii clinical isolate 1649 assessed as growth inhibition by broth microdilution method; assay type: functional
[4] = Cytotoxicity against human RPTEC after 24 hrs by LDH assay; assay type: cell-based; details: RPTEC cells, read-out: TC50
How it was run: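 Primary human renal proximal tubule epithelial cells in REGM (EGF, hydrocortisone, epinephrine, insulin, T3, transferrin, gentamycin/amphotericin-B, FBS). After 72 h of growth at 37 °C, 5% CO2, cells were exposed for 24 h to aqueous compound at 100, 67, 44, 30, 20 and 13 μM. LDH release into the supernatant was measured by kit and TC50 (μM) derived, with PMB and PMBN as controls.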

Klebsiella pneumoniae = assay: Antibacterial activity against polymyxin-sensitive ESBL-positive Klebsiella pneumoniae clinical isolate 3700 assessed as growth inhibition by broth microdilution method; assay type: functional
Escherichia coli = assay: Antibacterial activity against polymyxin-sensitive Escherichia coli isolate 1 assessed as growth inhibition by broth microdilution method; assay type: functional
Pseudomonas aeruginosa [5] = assay: Bactericidal activity against polymyxin-resistant Pseudomonas aeruginosa clinical isolate 1646; assay type: functional; how it was run: as §1
Pseudomonas aeruginosa [6] = assay: Antibacterial activity against polymyxin-sensitive Pseudomonas aeruginosa 1401 assessed as growth inhibition by broth microdilution method; assay type: functional
How it was run: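 CLSI broth microdilution MIC against P. aeruginosa 1401 (PA01) and 1402 (UC12120), the two strains used in the mouse thigh model.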

Acinetobacter baumannii [7] = assay: Bactericidal activity against polymyxin-resistant Acinetobacter baumannii clinical isolate 1649; assay type: functional

Row | Structure (SMILES) | MIC (Pseudomonas aeruginosa [1]) [µg/mL] | MIC (Acinetobacter baumannii [2]) [µg/mL] | MIC (Acinetobacter baumannii [3]) [µg/mL] | CC50 at 24 h [4] [µM] | MIC (Klebsiella pneumoniae) [µg/mL] | MIC (Escherichia coli) [µg/mL] | MBC (Pseudomonas aeruginosa [5]) [µg/mL] | MIC (Pseudomonas aeruginosa [6]) [µg/mL] | MBC (Acinetobacter baumannii [7]) [µg/mL]
1 | CC(C)C[C@@H]1NC(=O)[C@@H](Cc2ccccc2)NC(=O)[C@H](CCN)NC(=O)[C@@H](NC(=O)[C@H](CN)NC(=O)[C@@H](NC(=O)[C@H](CCN)NC(=O)c2ccc(Oc3ccccc3)nc2)[C@@H](C)O)CCNC(=O)[C@H]([C@@H](C)O)NC(=O)[C@H](CCN)NC(=O)[C@H](CCN)NC1=O (X14-[Dab]T[Dap][Dab][Dab][dF]L[Dab][Dab]T; lactam 4-C) | 4 | 0.25 | 2 | 61 | 0.25 | 0.25 | 16 (≈ 12.8 µM) | 1 | 4 (≈ 3.21 µM)
2 | CC(C)C[C@@H]1NC(=O)[C@@H](Cc2ccccc2)NC(=O)[C@H](CCN)NC(=O)[C@@H](NC(=O)[C@H](CN)NC(=O)[C@@H](NC(=O)[C@H](CCN)NC(=O)c2ccc(-c3ccccc3)c(C#N)c2)[C@@H](C)O)CCNC(=O)[C@H]([C@@H](C)O)NC(=O)[C@H](CCN)NC(=O)[C@H](CCN)NC1=O (X8-[Dab]T[Dap][Dab][Dab][dF]L[Dab][Dab]T; lactam 4-C) | 2 | 0.25 | 1 | 32 | 0.5 | 0.5 | 4 (≈ 3.19 µM) | 1 | 1 (≈ 0.797 µM)
3 | CC(C)C[C@@H]1NC(=O)[C@@H](Cc2ccccc2)NC(=O)[C@H](CCN)NC(=O)[C@@H](NC(=O)[C@H](CCN)NC(=O)[C@@H](N)[C@@H](C)O)CCNC(=O)[C@H]([C@@H](C)O)NC(=O)[C@H](CCN)NC(=O)[C@H](CCN)NC1=O [POLYMYXIN B NONAPEPTIDE] (H-T[Dab][Dab][Dab][dF]L[Dab][Dab]T; lactam 3-C) | > 64 | > 64 | > 64 | > 100 | > 64 | > 64 | > 64 | > 64 | > 64
4 | COc1cc(C(=O)N[C@@H](CCN)C(=O)N[C@H](C(=O)N[C@@H](CN)C(=O)N[C@H]2CCNC(=O)[C@H]([C@@H](C)O)NC(=O)[C@H](CCN)NC(=O)[C@H](CCN)NC(=O)[C@H](CC(C)C)NC(=O)[C@@H](Cc3ccccc3)NC(=O)[C@H](CCN)NC2=O)[C@@H](C)O)cc(-c2ccccc2)c1 (X11-[Dab]T[Dap][Dab][Dab][dF]L[Dab][Dab]T; lactam 4-C) | 2 | 0.25 | 4 | 26 | 0.25 | 0.25 | 4 (≈ 3.18 µM) | 0.5 | 8 (≈ 6.35 µM)
5 | CC(C)C[C@@H]1NC(=O)[C@@H](Cc2ccccc2)NC(=O)[C@H](CCN)NC(=O)[C@@H](NC(=O)[C@H](CN)NC(=O)[C@@H](NC(=O)[C@H](CCN)NC(=O)c2cccc(-c3ccccc3)c2)[C@@H](C)O)CCNC(=O)[C@H]([C@@H](C)O)NC(=O)[C@H](CCN)NC(=O)[C@H](CCN)NC1=O ({Benzoyl(3-Ph)}-[Dab]T[Dap][Dab][Dab][dF]L[Dab][Dab]T; lactam 4-C) | 1 | 0.25 | 2 | 21 | 0.5 | 0.25 | 2 (≈ 1.63 µM) | 0.5 | 2 (≈ 1.63 µM)
6 | CC(C)C[C@@H]1NC(=O)[C@@H](Cc2ccccc2)NC(=O)[C@H](CCN)NC(=O)[C@@H](NC(=O)[C@H](CN)NC(=O)[C@@H](NC(=O)[C@H](CCN)NC(=O)Nc2cccc(-c3ccccc3)c2)[C@@H](C)O)CCNC(=O)[C@H]([C@@H](C)O)NC(=O)[C@H](CCN)NC(=O)[C@H](CCN)NC1=O ({X18-CO}-[Dab]T[Dap][Dab][Dab][dF]L[Dab][Dab]T; lactam 4-C) | 1 | 0.25 | 4 | 15 | 0.25 | 0.25 | 1 (≈ 0.804 µM) | 0.5 | 4 (≈ 3.21 µM)
7 | CC(C)C[C@@H]1NC(=O)[C@@H](Cc2ccccc2)NC(=O)[C@H](CCN)NC(=O)[C@@H](NC(=O)[C@H](CN)NC(=O)[C@@H](NC(=O)[C@H](CCN)NC(=O)c2ccc3ccccc3c2)[C@@H](C)O)CCNC(=O)[C@H]([C@@H](C)O)NC(=O)[C@H](CCN)NC(=O)[C@H](CCN)NC1=O (2Naphthoyl-[Dab]T[Dap][Dab][Dab][dF]L[Dab][Dab]T; lactam 4-C) | 4 | 0.25 | 2 | 51 | 0.125 | 0.125 | 16 (≈ 13.3 µM) | 0.5 | 2 (≈ 1.66 µM)
